# Hits are enriched below; roughly 3.8% of the tested compounds scored in any of these assays.
# hERG rescue: hERG rescue from dofetilide block, primary screen, cell-based, CHO-hERG, FluxOR thallium flux, dofetilide IC70 | Voltage-gated inwardly rectifying potassium channel KCNH2 (Homo sapiens), Q12809 | dofetilide IC70 present | activation (rescue from dofetilide block), less the hit threshold, % at 10 µM | 0.51% of 310,000 active | AID 1511, 2009;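 active = activation above the mean of controls blocked by dofetilide plus 5 SD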;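 note: thallium influx through hERG after potassium depolarization seen as dye fluorescence rise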
# Target sequence (Q12809 whole entry, looked up): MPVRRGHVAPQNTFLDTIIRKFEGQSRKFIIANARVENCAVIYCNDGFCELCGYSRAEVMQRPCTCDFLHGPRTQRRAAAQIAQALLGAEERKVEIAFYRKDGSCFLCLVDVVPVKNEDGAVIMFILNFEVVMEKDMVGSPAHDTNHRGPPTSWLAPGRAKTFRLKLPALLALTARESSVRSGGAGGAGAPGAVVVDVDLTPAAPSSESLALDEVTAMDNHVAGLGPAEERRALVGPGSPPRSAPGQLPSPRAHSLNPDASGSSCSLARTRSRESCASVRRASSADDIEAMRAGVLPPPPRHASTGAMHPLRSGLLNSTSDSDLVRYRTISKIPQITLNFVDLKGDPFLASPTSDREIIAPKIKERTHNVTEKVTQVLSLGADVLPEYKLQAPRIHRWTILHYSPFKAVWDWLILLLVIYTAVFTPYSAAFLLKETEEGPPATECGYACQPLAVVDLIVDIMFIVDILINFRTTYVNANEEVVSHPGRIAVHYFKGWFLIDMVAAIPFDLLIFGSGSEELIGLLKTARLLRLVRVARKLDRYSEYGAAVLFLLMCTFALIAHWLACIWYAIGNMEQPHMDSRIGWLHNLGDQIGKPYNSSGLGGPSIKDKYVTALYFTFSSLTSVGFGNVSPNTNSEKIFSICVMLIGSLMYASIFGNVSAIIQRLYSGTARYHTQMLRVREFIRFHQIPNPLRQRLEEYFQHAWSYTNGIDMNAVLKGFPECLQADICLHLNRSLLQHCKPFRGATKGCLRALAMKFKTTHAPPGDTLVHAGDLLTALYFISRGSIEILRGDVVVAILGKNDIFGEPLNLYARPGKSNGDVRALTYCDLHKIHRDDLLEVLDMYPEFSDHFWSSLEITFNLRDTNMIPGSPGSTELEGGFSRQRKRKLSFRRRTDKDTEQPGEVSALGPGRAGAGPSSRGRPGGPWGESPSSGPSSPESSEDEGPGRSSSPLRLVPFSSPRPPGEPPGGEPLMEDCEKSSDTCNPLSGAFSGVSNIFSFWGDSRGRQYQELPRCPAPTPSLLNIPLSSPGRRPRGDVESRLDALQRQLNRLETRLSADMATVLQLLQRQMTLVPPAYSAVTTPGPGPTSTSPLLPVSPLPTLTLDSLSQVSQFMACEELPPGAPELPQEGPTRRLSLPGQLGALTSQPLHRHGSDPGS
# KCNQ1 inh: inhibitors of human KCNQ1 channel, primary screen, cell-based, thallium flux, high-throughput; CHO-K1 KCNQ1, FluxOR thallium flux fluorescence; active compounds read high; Potassium voltage-gated channel subfamily KQT member 1 (Homo sapiens), P51787; 1.3% of 310,000 active; AID 2642, 2010; B-score at 10 µM;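 active = compounds whose thallium flux B-score, printed positive for inhibition, exceeds three library SD while starting fluorescence stays within three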;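 note: channel opened by potassium depolarization with thallium stimulus after 20 min compound exposure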
# KCNQ1 pot: potentiators or activators of KCNQ1 channel, primary screen, cell-based, thallium flux, high-throughput; Potassium voltage-gated channel subfamily KQT member 1 (Homo sapiens), P51787; CHO-K1 KCNQ1, thallium flux FluxOR fluorescence; active compounds read high; B-score at 10 µM; 0.35% of 310,000 active; AID 2648, 2010;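 active = fluorescence ratio B-score, a plate-corrected score, at least three library SD, with initial intensity B-score within 5 SD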
#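 System: Stable KCNQ1 CHO-K1 line | Incubation: 90 min dye loading and 20 min compound exposure, both at room temperature | Measure: Ratio B score | Medium: Assay buffer for compound exposure, DMSO matched across wells | Compound dosing: Single-concentration screen | Probe or stimulus: K+/Tl+ depolarizing stimulus | Measured by: Kinetic FluxOR fluorescence, 10 s baseline plus 110 s post-stimulus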
# KCNK9 inh: KCNK9 potassium channel inhibitors, primary screen, HEK293 cells, thallium flux. Potassium channel subfamily K member 9 (Homo sapiens), Q9NPC2. B-score at 10 µM. FluxOR thallium flux fluorescence; active compounds read low. 1.2% of 310,000 active;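 active = ratio B-score over 3 SD below the library mean, with starting fluorescence within 5 SD of its mean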;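 note: negative B-score means less thallium flux so channel inhibition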
# KCNK3 block: human KCNK3 channel inhibitors, primary screen, CHO cells, FluxOR thallium flux, B-score | Potassium channel subfamily K member 3 (Homo sapiens), O14649 | FluxOR fluorescence; active compounds read low | B-score at 10 µM | 0.84% of 340,000 active;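 active = B-score under library mean minus 4 SD, starting fluorescence ratio at most library mean plus 5 SD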;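 note: more negative B-score means stronger inhibition of thallium flux through KCNK3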
# Kir21 inh: inhibitors of mouse Kir2.1 inward-rectifier potassium channel. Inward rectifier potassium channel 2 (Mus musculus), P35561. HEK293-Kir2.1, FluxOR thallium flux fluorescence; active compounds read low. B-score at 10 µM. 0.85% of 310,000 active;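 active = fluorescence ratio B-score at or below minus 3 SD of library scores, with starting-brightness B-score within 2 SD, cut at about -4.2 in these data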;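 note: channel flux triggered by added potassium and thallium sulfate stimulus; B-score of peak minus minimum fluorescence over baseline after thallium stimulus; more negative B-score means stronger Kir2.1 block with less thallium influx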
# * = called active by the depositor; i = inactive; nt = not tested or not shown.
SMILES,hERG rescue,KCNQ1 inh,KCNQ1 pot,KCNK9 inh,KCNK3 block,Kir21 inh
CC(=O)Nc1ccc(OC(=O)c2ccco2)cc1,-3,i,i,i,i,-0.61
Cn1c(SCC(=O)c2ccc3c(c2)OCCO3)nnc1C(F)(F)F,-2,i,i,i,i,0.02
COc1ccccc1NC(=O)c1cc(Br)ccc1Cl,-11,i,i,i,i,-0.66
COc1ccc(NC(=O)CC2CCCCC2)cc1OC,5.7*,i,i,i,i,-0.39
CSc1ccccc1-c1nc(-c2ccncc2)no1,-3,i,i,i,i,0.33
CCc1nc(C)cn1S(=O)(=O)c1cc(C)c(OC)c(C)c1C,-12,i,i,i,i,-5.6*
O=C(CNC(=O)c1cccs1)NCCN1CCC(Cc2ccccc2)CC1,-11,i,i,i,nt,0.17
NC(=O)c1cc(S(=O)(=O)N2CCN(c3ccc([N+](=O)[O-])cc3)CC2)cs1,-9,7*,i,i,i,-1.6
CCCCCCn1c(-c2cccs2)n[nH]c1=S,7.9*,i,i,i,i,-1.3
COc1ccccc1CN1CCNC(=O)C1CC(=O)NCC1CCOCC1 (centres undefined),-3,i,i,i,i,0.8
O=C(NC(=S)Nc1ccccc1Cl)c1csnn1,60*,i,i,i,i,0.28
CN1/C(=C\C=O)C(C)(C)c2ccccc21,-3,i,i,i,i,-0.14
Cc1cccc(C(=O)NC(C(=O)Nc2ccccc2N2CCOCC2)C(C)C)c1 (centres undefined),-10,i,i,i,i,0
Cc1ccc(NC(=O)C(C)c2cccc(C(=O)c3ccccc3)c2)cc1O (centres undefined),-15,8*,i,i,i,-0.96
O=C(CN1C(=O)S/C(=C\C=C\c2ccccc2)C1=O)Nc1cccc(O)c1,-7,i,i,i,i,0.22
O=C(NC1CCCCC1)c1ccccc1NC(=O)C1CC1,-7,i,i,i,i,1.3
O=C(Nc1nc2n(n1)C(c1ccc(Cl)cc1)CC(c1ccc(Cl)cc1)N2)c1ccco1 (centres undefined),-10,i,i,-7.7*,nt,-0.04
CCCCc1nc(Cl)c(C#N)c2c1CSC(C)(C)C2,-11,i,i,i,i,0.47
Cc1ccc(NC(=O)c2oc3ccccc3c2COC(C)C)cc1S(=O)(=O)N1CCOCC1,nt,nt,nt,nt,-9.4*,nt
Cc1cc(C)cc(C(=O)NCC(=O)N2CCN(C(c3ccccc3)c3ccccc3)CC2)c1,-17,6*,i,i,i,0.67
O=C(COC(=O)c1cc(=O)[nH]c2ccccc12)NCCc1ccccc1,nt,nt,nt,nt,i,nt
CC[C@H](C)[C@@H](CNC)NC[C@@H](Cc1ccc(O)cc1)NCC(C)(C)C,-10,i,i,i,i,0.63
O=C(Nc1ccc(C(F)(F)F)cc1)N1CCN(c2ccnc3cc(Cl)ccc23)CC1,-10,6*,i,i,i,-0.43
COc1ccc(N(C(=O)/C=C/c2ccccc2)C2=CC3CCC(C2)N3C)cc1 (centres undefined),-15,i,i,i,i,-0.19
CN(C)CCCN(C(=O)CCc1ccccc1)c1nc2ccc(F)cc2s1,-16,i,i,i,i,-4.9*
SMILES,hERG rescue,KCNQ1 inh,KCNQ1 pot,KCNK9 inh,KCNK3 block,Kir21 inh
CCOC(=O)c1c(NC(=O)CSc2nnnn2CC)sc(C)c1C,-7,i,i,-7.7*,i,-0.25
O=C(NC(=S)N(CCc1ccccc1)CCc1ccccc1)c1ccco1,37*,i,47*,i,i,-3.3
O=C(NNC(=O)c1cc([N+](=O)[O-])ccc1Cl)c1cccnc1,-8,i,i,i,i,-0.13
O=[N+]([O-])c1cccc(-c2noc(-c3cccs3)n2)c1,-4,i,i,i,i,-0.71
CCN(CC(=O)Nc1ccc(N2CCOCC2)cc1)CC(=O)NC(C)(C)C,-12,i,i,i,i,-0.98
CCc1ccc2[nH]c(O)c(N=Nc3nc(-c4ccccc4)cs3)c2c1,7.2*,i,10*,i,i,0.36
Cc1c(Cc2ccccc2)c(=O)oc2cc(OCC(=O)NC(Cc3ccc(Cl)cc3)C(=O)O)ccc12 (centres undefined),-11,i,i,-7.3*,i,0.09
CCCCc1c(C)[nH]c(C(=O)OCC)c1C,5.3*,i,i,i,i,0.01
COc1ccccc1N(CC(=O)NCCSCc1ccc(C)cc1)S(=O)(=O)c1ccccc1,-18,10*,i,i,i,0.04
COC(=O)c1cc(CSC(=N)N)ccc1OCCC(C)C,-9,i,i,i,i,-9.5*
Cc1csc(SC(C)C(=O)NC2CCCCC2C)n1 (centres undefined),-11,i,i,i,i,-0.09
O=C(N/N=C/c1coc2ccccc2c1=O)c1cc(Br)c(O)c(Br)c1,-30,8*,i,i,i,0.01
CSC(SC)=C(C#N)C(=O)c1ccccc1,-29,11*,i,i,i,-4.4*
CC(C)(C)c1cc(Cl)ccc1OCCn1ccnc1,0,i,i,i,i,-5.6*
Cc1ccc(C(=O)COC(=O)c2nc3nccc(C)n3n2)c(C)c1,nt,nt,nt,nt,i,nt
O=C(Nc1nc(-c2cccs2)cs1)c1ccc(S(=O)(=O)N2CCCCC2)cc1,-7,6*,i,i,i,-0.2
O=C(CCc1ccccc1)N1CCN(S(=O)(=O)c2cccs2)CC1,-12,i,i,i,i,1
Cc1c(NC(=S)NC(=O)c2sc3ccccc3c2Cl)cccc1C(=O)O,0,i,i,i,i,0.82
O=C1C(=O)N(CCc2c[nH]c3ccccc23)C(c2cccnc2)/C1=C(/O)c1ccccc1 (centres undefined),4,i,i,i,nt,0.18
Cc1cccc(NC(=S)NC(=O)c2ccc(Br)o2)c1C,46*,i,i,i,i,0.37
O=C(CC(c1ccccc1)c1ccccc1O)NCc1ccccc1Cl (centres undefined),-10,i,i,-7.5*,i,-1.5
COc1ccc(C2CC(c3ccccc3)=NN2c2ccc(S(N)(=O)=O)cc2)cc1 (centres undefined),-10,i,i,i,i,0.18

# Source: PubChem (Johns Hopkins Ion Channel Center)
